# According to PMC5909786 (Drug Design, Development and Therapy, 2018):
# Columns and labels:
# [1] = tested on: Raji/VCR cell bearing BALB/c nude mice; test: In vivo antitumor activity; details: 10 mg/kg of VCR intravenously twice a week for 3 weeks, n=6
# [2] = In vivo tissue distribution; parameters: species or system Raji/VCR cell bearing BALB/c nude mice; details: 10 mg/kg of VCR intravenous
# [3] = Systemic toxicity; format: in vivo, BALB/c nude mice; details: tumor-bearing mice, after 3 weeks of administration
# How it was run: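 BALB/c nude mice (4–6 weeks, 18–22 g) carried subcutaneous right-flank xenografts of vincristine-resistant Raji cells (5×10^7 cells in 100 μL PBS). Mice were randomised into groups of six and dosed intravenously twice a week for 3 weeks with PBS control or test formulations (10 mg/kg drug). Body weight was recorded as a systemic toxicity read-out.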
# [4] = tested on: Raji cells; test: In vitro cytotoxicity; format: cell-based, human; details: Raji cells versus Raji/VCR cells, MTT, 72 hours
smiles,measurement,setting,value
"CC[C@]1(O)C[C@H]2CN(CCc3c([nH]c4ccccc34)[C@@](C(=O)OC)(c3cc4c(cc3OC)N(C=O)[C@H]3[C@@](O)(C(=O)OC)[C@H](OC(C)=O)[C@]5(CC)C=CCN6CC[C@]43[C@@H]65)C2)C1 [Free VCR, vincristine]",Tumor volume / tumor growth (in words),[1],not statistically different from the negative control
same,Drug distribution over time (in words),[2],rapidly reached a high level during the first few hours and reduced over time
same,Body weight (in words),[3],reduction in body weight
same,In vitro cytotoxicity (in words),[4],higher cytotoxicity in Raji cells than Raji/VCR cells
